Data set [1] relates to SMMC-7721. Description: Antiproliferative activity against human SMMC7721 cells after 24 hrs by MTT assay. It counts as functional, cell-based. Particulars: SMMC-7721, 24 h. The procedure, abridged:
(§1)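 Cells grown at 37 °C in humidified 5% CO2 with benzylpenicillin and streptomycin. Compounds came from 0.01 mol/L DMSO stocks and were tested at eight two-fold dilutions in triplicate, with medium-only controls, for 24 h. MTT absorbance was read at 570 nm. Survival = A_treatment/A_control × 100. IC50 is the concentration giving 50% viability inhibition, as the mean of two separate experiments.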
Background: Formazan colour is commonly taken as a measure of viable cells.

Data set [2] deals with MCF7. As to the kind of experiment: Antiproliferative activity against human MCF7 cells after 24 hrs by MTT assay. It counts as functional, cell-based. As to conditions: MCF7, 24 h. Summed up:
as §1

The test system of data set [3] is HepG2. As to the kind of experiment: Antiproliferative activity against human HepG2 cells after 24 hrs by MTT assay. As to conditions: HepG2, 24 h. The class given is functional, cell-based. The procedure, abridged:
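Tetrazolium MTT viability test; cells exposed to compound 24 h, absorbance read at 570 nm. Survival ratio = A treated / A control × 100%; IC50 is the concentration giving 50% loss of viability. Eight concentrations in two-fold dilutions, triplicate wells, mean of two separate experiments. Compounds dissolved in DMSO (0.01 mol/L stock); control wells received medium only.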

The subject of data set [4] is BGC-823. Description: Antiproliferative activity against human BGC823 cells after 24 hrs by MTT assay. It counts as functional, cell-based. Particulars: BGC-823, 24 h. The procedure, abridged: as §1
Data set [5] deals with Heps hepatoma (Mus musculus). Description: Antitumor activity against murine Heps hepatoma cells transplanted in Kunming mouse assessed as tumor growth inhibition at 20 mg/kg, iv administered 24 hrs after tumor implantation one dose per two day for total of four treatment measured after 24 hrs last postdose relative to control.
In data set [6] the test system is Mus musculus. As to the kind of experiment: Toxicity in Kunming mouse xenografted with human HepG2 cells assessed as change in body weight at 20 mg/kg, iv administered 24 hrs after tumor implantation one dose per two day for total of four treatment measured after 24 hrs last postdose (reference value: 20.90 +/- 1.29 g). As to conditions: in vivo. (In xenograft studies the graft and the host belong to different species.)

pIC50: −log10 of the molar value.

In the case of `CC(C)=CCC12OC(C)(C)C3CC(C=C4C(=O)CC(C)OC431)C2=O` (stereo not given), the pIC50 was 3.83 in data set [1], 4.17 in data set [2], 4.02 in data set [3] and 4.09 in data set [4].
For `CC(C)=CCC[C@]1(C)C=Cc2c(O)c3c(c(CC=C(C)C)c2O1)O[C@]12C(=C[C@@H]4C[C@H]1C(C)(C)O[C@@]2(C/C=C(/C)C(=O)O)C4=O)C3=O` [GAMBOGIC ACID], the inhibition in vivo at 20 mg/kg in data set [5] was 45.3%. The Activity in data set [6] was determined as 27.6 g. In addition, the figures for the negative-log IC50 (pIC50) in data set [1], in data set [2] and in data set [4] were 5.49, 5.66 and 5.63, respectively.
As for `CC(C)=CCC12OC(C)(C)C3CC(C=C4C(=O)c5cc(O)ccc5OC431)C2=O` (stereo not given), the negative logarithm of the IC50 (pIC50) in data set [1] was 4.70; in data set [2] it was 4.69; in data set [3], 4.91; in data set [4] it was 4.49.
Turning to `CC(C)=CCC12OC(C)(C)C3CC(C=C4C(=O)c5ccccc5OC431)C2=O` (stereo not given), the pIC50 in data set [1] was 4.98; in data set [2] it was 4.86; in data set [3], 5.17; in data set [4], 4.69.
For the compound `CC(C)=CCC12OC(C)(C)C3CC(C=C4C(=O)c5cccc(O)c5OC431)C2=O` (stereo not given), the negative logarithm of the IC50 (pIC50) in data set [1] was 4.93; in data set [2] it was 4.71; in data set [3] it was 4.84; in data set [4] it was 4.71.
As to `CC(C)=CCC12OC(C)(C)C3CC(C=C4C(=O)c5ccc(O)cc5OC431)C2=O` (stereo not given), the pIC50 in data set [1] is 4.91; in data set [2] it was 4.91; in data set [3] it was 4.63; in data set [4], 4.75.

Broadly, the pIC50 is the negative decadic logarithm of the IC50, by convention in mol/L. The inhibition in vivo is the drop in the measured response relative to a control, in per cent.

The record behind these values is ChEMBL document CHEMBL1759837, “Studies on chemical modification and biology of a natural product, gambogic acid (III): determination of the essential pharmacophore for biological activity” (Eur J Med Chem, 2011).
